Where two headings read alike, the source gives them in different places.
Tests used:
[1] = ref Zhang et al., 2015, cited from earlier work
[2] = biological target: CYP 2C19 (Homo sapiens, UniProt P33261); experiment: Incubation of D or DA with recombinant human CYP 2C19; type: in vitro ADME; conditions: for conversion to DOH or metabolites by 2C19 in the absence of NADPH: incubated in the absence of NADPH; for average velocity of 2C19 in the first 10 minutes: recombinant 2C19, substrate 6 μM
[3] = type: in vivo, human
[4] = type: in vivo; conditions: mice, ABT vs. no ABT
[5] = biological target: CYP 3A4 (Homo sapiens, UniProt P08684); experiment: Incubation of D or DA with recombinant human CYP 3A4; type: in vitro ADME; conditions: recombinant 3A4; substrate 6 μM
Sequence of CYP 3A4 (P08684 whole entry): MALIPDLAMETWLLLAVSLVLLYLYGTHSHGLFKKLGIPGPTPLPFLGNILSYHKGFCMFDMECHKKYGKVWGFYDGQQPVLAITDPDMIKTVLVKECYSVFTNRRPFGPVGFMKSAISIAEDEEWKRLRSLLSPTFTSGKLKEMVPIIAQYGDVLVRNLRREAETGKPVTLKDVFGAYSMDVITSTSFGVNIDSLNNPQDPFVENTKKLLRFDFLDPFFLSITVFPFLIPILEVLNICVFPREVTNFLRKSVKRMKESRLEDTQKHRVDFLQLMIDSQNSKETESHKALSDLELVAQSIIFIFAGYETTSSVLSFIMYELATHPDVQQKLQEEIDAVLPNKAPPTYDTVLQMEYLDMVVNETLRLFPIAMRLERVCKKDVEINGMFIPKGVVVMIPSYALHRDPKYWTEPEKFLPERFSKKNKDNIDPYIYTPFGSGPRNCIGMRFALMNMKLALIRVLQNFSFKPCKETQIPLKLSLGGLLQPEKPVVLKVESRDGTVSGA

[6] = test system: human liver microsome (HLM); experiment: In vitro metabolism in human liver microsomes; type: in vitro ADME; conditions: substrate 6 μM, 60 minutes; for effect of NBN and ketoconazole together on metabolism by HLM: 10 μM NBN + 2 μM ketoconazole
Summary of the method: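 Human liver microsomes at 1 mg/mL in 50 mM potassium phosphate (pH 7.4) with 1 mM NADPH and 6 μM substrate; final methanol 0.5% (v/v). Inhibitors came from DMSO stocks (DMSO at most 0.5% v/v). NBN at 10 μM and ketoconazole at 2 μM were added with the substrate. Incubated at 37°C for 1 hour, then extracted and quantitated. Three or more independent experiments.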

[7] = test system: 2C19; conditions: 10 μM NBN; corresponding probe reaction; ref Linder et al., 2009; cited from earlier work
[8] = test system: 3A4; conditions: 1 μM ketoconazole; corresponding probe reaction; ref Linder et al., 2009; cited from earlier work
[9] = rats; ref Song et al., 2011; cited from earlier work
[10] = rats, ref Li et al., 2013b, cited from earlier work

Sequence of CYP 2C19 (P33261 whole entry): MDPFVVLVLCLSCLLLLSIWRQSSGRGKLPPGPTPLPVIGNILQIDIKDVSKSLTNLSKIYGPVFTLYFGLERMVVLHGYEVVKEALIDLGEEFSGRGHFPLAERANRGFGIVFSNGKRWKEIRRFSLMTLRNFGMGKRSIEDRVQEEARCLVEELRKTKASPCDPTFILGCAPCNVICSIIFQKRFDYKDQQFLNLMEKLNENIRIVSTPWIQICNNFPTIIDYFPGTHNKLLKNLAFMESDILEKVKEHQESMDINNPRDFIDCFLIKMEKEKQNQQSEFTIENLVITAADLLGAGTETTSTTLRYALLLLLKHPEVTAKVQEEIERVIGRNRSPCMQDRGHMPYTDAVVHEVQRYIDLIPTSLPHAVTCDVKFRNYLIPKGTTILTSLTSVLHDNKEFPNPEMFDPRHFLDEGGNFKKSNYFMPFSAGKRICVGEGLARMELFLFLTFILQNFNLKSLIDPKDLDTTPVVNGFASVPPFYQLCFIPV

Row | Structure (SMILES) | conversion to DOH or metabolites by 2C19 in the absence of NADPH [2] | average velocity of 2C19 in the first 10 minutes [2] | increase of plasma level by ABT pretreatment ([4]; 1 hour after D/DA dose) | increase of prostate content by ABT pretreatment ([4]; 1 hour after D/DA dose) | increase of plasma level by ABT pretreatment ([4]; 2 hours after D/DA dose) | increase of prostate content by ABT pretreatment ([4]; 2 hours after D/DA dose) | average velocity of 3A4 in the first 10 minutes [5] | effect of NBN and ketoconazole together on metabolism by HLM [6] | other results
1 | C/C=C(/C)C(=O)O[C@H]1Cc2cc3ccc(=O)oc3cc2OC1(C)C [DA, decursinol angelate] | not able to convert | 60 pmol D or DA per minute per pmol CYP | 30 fold | 18 fold | 30 fold | 48 fold | 5 pmol per minute per pmol CYP | additive manner | variation in the Cmax and AUC0–48h among subjects ([1]; healthy human subjects, single dose): ≤ 60 fold; effect of 2C19*17 allele on plasma AUC0–48h ([3]; human subjects by CYP SNP genotype): trend of gene-dose effect; plasma AUC0–48h compared among three racial groups (Caucasian, Hispanic, Asian) ([3]; human subjects, Kruskal-Wallis test, p<0.05): statistically different among three groups; effect of 3A4 inhibitor ketoconazole (KCZ) on metabolism by HLM ([6]; 2 μM ketoconazole, 1 mg/mL HLM): greater extent of inhibition of DA conversion to DOH and metabolite N8
2 | CCC1(c2ccccc2)NC(=O)N(Cc2ccccc2)C1=O (single isomer, unassigned; (+)) [NBN, (+)-N-3-benzylnirvanol] | – | – | – | – | – | – | – | – | inhibition of 2C19 activity in HLM [7]: 55%
3 | CC(=O)N1CCN(c2ccc(OCC3COC(Cn4ccnc4)(c4ccc(Cl)cc4Cl)O3)cc2)CC1 (centres unmarked) [ketoconazole] | – | – | – | – | – | – | – | – | inhibition of 3A4 activity in HLM [8]: 59%
4 | CC(C)=CC(=O)O[C@H]1Cc2cc3ccc(=O)oc3cc2OC1(C)C [D, decursin] | not able to convert | 60 pmol D or DA per minute per pmol CYP | 32 fold | 61 fold | 26 fold | 61 fold | 4 pmol per minute per pmol CYP | additive manner | effect of 2C19 inhibitor NBN on metabolism by HLM ([6]; 10 μM NBN, 1 mg/mL HLM): retarded the disappearance of D
5 | CC1(C)Oc2cc3oc(=O)ccc3cc2C[C@@H]1O [DOH, decursinol] | – | – | 1.5–2 fold | 1.5–2 fold | 1.5–2 fold | 1.5–2 fold | – | – | absorption (AUC-oral dose vs. AUC-i.v.) [9]: ~ 45%; urinary excretion of free DOH, share of D/DA ingested ([1]; human subjects): < 1%; AUC of plasma DOH ([10]; equal moles by oral gavage): 65012 ng·h/mL; AUC ratio, DOH group vs. D/DA group ([10]; equal moles by oral gavage): ~ 2.4 fold; tmax of plasma DOH peak ([10]; oral gavage): ~ 0.7 h

Source: PMC4872390 (The American journal of Chinese medicine, 2015)
